KCNQ1 act: potentiators or activators of KCNQ1 channel, primary screen, cell-based, thallium flux, high-throughput. CHO-K1 KCNQ1, thallium flux FluxOR fluorescence; stronger effect = higher value. B-score at 10 µM. 310,000 tested, 0.35% active. AID 2648, 2010;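 active = fluorescence ratio B-score, a plate-corrected score, at least three library SD, with initial intensity B-score within 5 SD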
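Assay system: CHO-K1 cells stably expressing KCNQ1; Medium: assay buffer with matched DMSO; Also added: K+/Tl+ depolarizing stimulus; Dosing: single dose; Timing: dye 90 min, compound 20 min, room temperature; Measured by: kinetic FluxOR thallium fluorescence, 10-s 1-Hz baseline, 110-s post-stimulus read; Read-out: peak-minus-minimum fluorescence over initial fluorescence, negative-control normalized, B-scored.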
KCNQ1 inh: inhibitors of human KCNQ1 channel, primary screen, cell-based, thallium flux, high-throughput; Potassium voltage-gated channel subfamily KQT member 1 (Homo sapiens), P51787; CHO-K1 KCNQ1, FluxOR thallium flux fluorescence; stronger effect = higher value; 310,000 tested, 1.3% active; AID 2642, 2010; B-score at 10 µM;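 active = compounds whose thallium flux B-score, printed positive for inhibition, exceeds three library SD while starting fluorescence stays within three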;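 note: channel opened by potassium depolarization with thallium stimulus after 20 min compound exposure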
KCNK3 inh: human KCNK3 channel inhibitors, primary screen, CHO cells, FluxOR thallium flux, B-score; Potassium channel subfamily K member 3 (Homo sapiens), O14649; 340,000 tested, 0.84% active; B-score at 10 µM; FluxOR fluorescence; stronger effect = lower value;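 active = B-score under library mean minus 4 SD, starting fluorescence ratio at most library mean plus 5 SD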;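 note: more negative B-score means stronger inhibition of thallium flux through KCNK3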
hERG protect: hERG rescue from dofetilide block, primary screen, cell-based, CHO-hERG, FluxOR thallium flux, dofetilide IC70; Voltage-gated inwardly rectifying potassium channel KCNH2 (Homo sapiens), Q12809; dofetilide IC70 present; activation (rescue from dofetilide block), less the hit threshold, % at 10 µM; 310,000 tested, 0.51% active; AID 1511, 2009;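 active = activation above the mean of controls blocked by dofetilide plus 5 SD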;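 note: thallium influx through hERG after potassium depolarization seen as dye fluorescence rise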
KCNK9 inh-1: KCNK9 potassium channel inhibitors, primary screen, HEK293 cells, thallium flux | Potassium channel subfamily K member 9 (Homo sapiens), Q9NPC2 | FluxOR thallium flux fluorescence; stronger effect = lower value | B-score at 10 µM | 310,000 tested, 1.2% active | AID 488922, 2010;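 active = ratio B-score over 3 SD below the library mean, with starting fluorescence within 5 SD of its mean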;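 note: negative B-score means less thallium flux so channel inhibition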
Kir21 block: inhibitors of mouse Kir2.1 inward-rectifier potassium channel; Inward rectifier potassium channel 2 (Mus musculus), P35561; HEK293-Kir2.1, FluxOR thallium flux fluorescence; stronger effect = lower value; B-score at 10 µM; 310,000 tested, 0.85% active; AID 1672, 2009;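 active = fluorescence ratio B-score at or below minus 3 SD of library scores, with starting-brightness B-score within 2 SD, cut at about -4.2 in these data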;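 note: channel flux triggered by added potassium and thallium sulfate stimulus; B-score of peak minus minimum fluorescence over baseline after thallium stimulus; more negative B-score means stronger Kir2.1 block with less thallium influx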
Target sequence (P35561 whole entry, looked up): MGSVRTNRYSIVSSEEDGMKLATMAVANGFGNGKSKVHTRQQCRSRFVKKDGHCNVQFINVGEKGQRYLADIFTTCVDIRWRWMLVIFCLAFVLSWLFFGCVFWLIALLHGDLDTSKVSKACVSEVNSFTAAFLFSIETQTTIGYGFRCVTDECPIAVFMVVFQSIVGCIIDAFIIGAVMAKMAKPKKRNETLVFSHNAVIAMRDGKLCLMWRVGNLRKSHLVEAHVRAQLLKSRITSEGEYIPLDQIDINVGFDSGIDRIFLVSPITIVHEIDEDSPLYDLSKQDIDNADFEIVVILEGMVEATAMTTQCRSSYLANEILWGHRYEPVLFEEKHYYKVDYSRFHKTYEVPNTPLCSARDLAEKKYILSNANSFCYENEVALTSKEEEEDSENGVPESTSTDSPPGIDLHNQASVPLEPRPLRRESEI
hERG ctr: hERG channel inhibition, counter-screen for Kir2.1 inhibitor project, cell-based, thallium flux; shares compounds with Kir21 block; hERG-expressing cells; inhibition, % at 10 µM; 320 tested, 20% active;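 note: host cells are CHO cells stably expressing hERG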
KCNK9 inh-2: KCNK9 channel inhibition, selectivity assay for Kir2.1 inhibitor project, cell-based; shares compounds with Kir21 block; KCNK9-expressing cells, ion flux inhibition; inhibition, % at 10 µM; 320 tested, 5% active; AID 2329, 2010
Kir21 ephys inh: mouse Kir2.1 channel blockers, Kir2.1 inhibitor project, cell-based, secondary, automated electrophysiology | inhibition, % at 25 µM | shares compounds with Kir21 block | AID 463252, 2010 | 320 tested, 71% active | Kir2.1 cells, automated patch-clamp current inhibition
The depositor's hits bear a star; i = inactive; x = no result shown. This is a sample that favours compounds with a hit; in the whole collection about 3.8% have one here. Unless noted, the rule behind the calls is not given here.

SMILES | KCNQ1 act | KCNQ1 inh | KCNK3 inh | hERG protect | KCNK9 inh-1 | Kir21 block | hERG ctr | KCNK9 inh-2 | Kir21 ephys inh
COc1ccc(Nc2nc(N3CCCC3)c3ccccc3n2)cc1 | i | i | i | -8.1 | i | -11* | i | i | 45.5%*
O=C(NNC(=O)C1CCCCC1)c1ccncc1 | i | i | i | -6.9 | i | -1.43 | x | x | x
COc1cc(NS(=O)(=O)c2ccc(Nc3nc(-c4ccccc4)cs3)cc2)nc(OC)n1 | i | i | i | -4.3 | i | 3.56 | i | i | i
CCc1ccc(Nc2n[n+](-c3ccccc3)c(/C=C/c3ccccc3)s2)cc1 | i | 12* | x | -35.2 | i | -7.65* | 68.0%* | i | i
Cc1ccc(C(=O)N/C(=C\c2ccc(-c3ccc(Br)cc3)o2)C(=O)NCCCN(C)C)cc1 | i | 8* | i | -32.9 | i | -10.5* | 77.0%* | i | i
CCn1c(CSc2nc3ccccc3s2)nnc1SCC(=O)OC(C)(C)C | i | i | i | -14.5 | i | -8.65* | i | i | 30.9%*
Cc1ccsc1C1CC(=O)OC2=C1C(=O)CC(C)(C)C2 (stereo unspecified) | i | i | x | -8.5 | i | -3.96 | x | x | x
Cc1ccc(O)c(CNCCNCc2cc(C)ccc2O)c1 | i | i | i | -3.5 | i | -6.13* | i | i | 51.1%*
COc1ccc2ccccc2c1CNCc1ccc(C)cc1 | i | i | i | -3.8 | i | -9.11* | i | i | 40.7%*
Nc1nc(Nc2ccccc2)nc(NCc2ccccc2)c1[N+](=O)[O-] | i | i | i | -4.1 | i | 0.83 | x | x | x
CC(C)Oc1ccccc1NC(=O)CSc1nc2ccccc2c(=O)n1C | i | i | i | -8.3 | i | -8.86* | i | i | 9.9%*
Cc1ccc2c(CC(=O)N(CC3CCCO3)c3c(N)n(Cc4ccccc4)c(=O)[nH]c3=O)coc2c1 (stereo unspecified) | i | i | i | -6.6 | i | -0.37 | x | x | x
CCOC(=O)/C(C#N)=C/c1ccc(OC)c(OC)c1 | i | i | i | -9.6 | i | 0.36 | x | x | x
COC(=O)c1sccc1NC(=O)c1ccccc1C(=O)O | i | i | i | -8.1 | i | -0.1 | x | x | x
CCN(CC(=O)NC1CCS(=O)(=O)C1)S(=O)(=O)c1cccc(C(C)=O)c1 (stereo unspecified) | i | i | i | -7.4 | i | 0.12 | x | x | x
CC(CCCN(C)C)C(Cc1ccccc1)c1ccccc1 (stereo unspecified) | i | i | i | -13.3 | i | -6.37* | i | i | 4.0%*
Cc1ccc(C(CCNC(C)c2cccs2)c2ccco2)cc1 (stereo unspecified) | i | i | i | -6.6 | i | -8.39* | 62.0%* | i | i
CCOCc1cn(CC(=O)c2ccc([N+](=O)[O-])cc2)c(C)nc1=N | i | i | i | -6.3 | i | 3.15 | i | i | i
Cc1cc(NC(=O)CN2C(=O)CCSc3ccccc32)no1 | i | i | i | -3.9 | i | -0.7 | x | x | x
CCCCN1C(=O)C(=Nc2cccc3cnccc23)c2ccccc21 | i | i | i | -13.7 | -7.18* | -7.46* | i | i | i
OCc1cc(C(O)CNCCCCCCOCCCCc2ccccc2)ccc1O (stereo unspecified) | i | i | i | -9.9 | i | -5.3* | i | i | 22.7%*
Cc1ccccc1OCCSc1nnc(C)n1-c1ccccc1 | i | i | i | -5.9 | i | -6.66* | i | i | 53.8%*
C=CCc1cccc(/C=N/NC(=O)C[n+]2ccccc2)c1O | i | i | i | -10.3 | i | -0.12 | x | x | x
O=c1cc(CSc2nc3ccccc3[nH]2)c2ccccc2[nH]1 | i | i | i | -13.2 | i | 0.89 | x | x | x
CNC(=O)c1sccc1SCc1c(Cl)cccc1Cl | i | i | i | -8.2 | i | -9.44* | i | i | 43.0%*
SMILES | KCNQ1 act | KCNQ1 inh | KCNK3 inh | hERG protect | KCNK9 inh-1 | Kir21 block | hERG ctr | KCNK9 inh-2 | Kir21 ephys inh
O=S(=O)(Nc1ccccc1N1CCOCC1)c1ccc(F)c(Cl)c1 | i | i | i | -3.4 | i | -12.3* | i | i | 2.6%*
COc1ccc(C(CCNC(C)c2ccccc2)C(C)C)cc1 (stereo unspecified) | i | i | i | -10.2 | i | -10.6* | i | i | 2.7%*
Cc1ccc(C(=O)NCC(c2ccco2)N2CCc3ccccc3C2)cc1 (stereo unspecified) | i | i | i | -12.9 | i | 0.01 | x | x | x
COc1ccc(C(=O)N2CCC(n3nccc3NC(=O)C3CC3)CC2)cc1F | i | i | i | -3.8 | i | 0.32 | x | x | x
CCC(NC(=O)NC1=NCCS1)(C(F)(F)F)C(F)(F)F | i | i | i | -12.5 | i | 0.43 | x | x | x
CCOc1cc(S(=O)(=O)NCc2ccc3c(c2)OCO3)c(C)cc1C | i | i | i | -8.6 | i | -6.58* | i | i | 10.5%*
Cc1cc(C)cc(NC(=O)Cc2ccc(S(=O)(=O)N3CCCC3)s2)c1 | x | x | i | x | x | x | x | x | x
COc1ccc(NC(=O)/C(N=Nc2ccc(Cl)c(S(=O)(=O)Nc3ccc(Cl)cc3)c2)=C(\C)O)cc1 | x | x | i | x | x | x | x | x | x
Cc1cc(C(=O)N/N=C/c2cc(N=Nc3ccccc3)ccc2O)n[nH]1 | i | i | i | -13.3 | i | -0.02 | x | x | x
CC(CCc1ccc(O)cc1)NC1c2ccccc2-c2ccccc21 (stereo unspecified) | i | i | i | -5.5 | i | -14.5* | 60.0%* | i | i
CCc1cc2c(CN3CCN(Cc4ccccc4)CC3)cc(=O)oc2cc1O | i | i | i | -6.4 | i | -5.97* | i | i | i

Screening results deposited in PubChem BioAssay by Johns Hopkins Ion Channel Center.
